For eight molecules, inhibition of growth results are on record in ChEMBL document CHEMBL2375304, “Synthesis and anticancer activity of novel 2-pyridyl hexahyrocyclooctathieno[2,3-d]pyrimidine derivatives” (2013).

What all share (type): functional
In one test the test system is CAKI-1. The test is described as follows: Growth inhibition of human CAKI-1 cells at 10^-5 M after 48 hrs by Sulforhodamine B assay relative to control. The conditions noted are these: CAKI-1, 48 h, read-out: GI. Put shortly:
(§1)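 Single-dose screen at 10⁻⁵ M. Cells are preincubated 24 h at 37 °C in 5% CO2, then exposed to the compound, diluted from a DMSO stock into medium with gentamicin, for 48 h. Adherent cells are fixed with cold TCA (final 10%) and suspension cells with TCA (final 16%). Cells are stained with 0.4% SRB in 1% acetic acid and bound dye is read at 515 nm. Percent growth inhibition is taken against control wells and time-zero plates.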
On the technique in general: In SRB staining, fixed cells bind dye roughly in proportion to their protein.

The next test deals with IGROV-1. The test is described as follows: Growth inhibition of human IGROV1 cells at 10^-5 M after 48 hrs by Sulforhodamine B assay relative to control. The settings on record: IGROV-1, 48 h, read-out: GI. In a few lines: as §1
A further test has as its system PC-3. The test is described as follows: Growth inhibition of human PC3 cells at 10^-5 M after 48 hrs by Sulforhodamine B assay relative to control. The conditions noted are these: PC-3, 48 h, read-out: GI. Put shortly:
(§2)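 Single-dose primary screen at 10⁻⁵ M across 49 lines. Cells were plated 24 h beforehand, with a TCA-fixed time-zero plate, then exposed 48 h at 37 °C, 5% CO2. Cells were fixed with cold TCA, stained with SRB and read at 515 nm. Percent growth was calculated against time-zero and untreated-control absorbances.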

The next test concerns UO-31. As to the kind of experiment: Growth inhibition of human UO31 cells at 10^-5 M after 48 hrs by Sulforhodamine B assay relative to control. The settings on record: UO-31, 48 h, read-out: GI. Put shortly: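 Single-dose stage: compound tested at 10⁻⁵ M in the 49-cell-line panel. Cells grew 24 h at 37 °C, 5% CO₂ before drug addition. Drug stock was in DMSO at 400-fold, diluted in medium with gentamicin. After 48 h exposure, adherent cells were fixed with cold TCA (10% final) and stained with 0.4% SRB in 1% acetic acid. Dye was solubilized in 10 mM Tris, read at 515 nm. Growth percentage was taken relative to untreated control and time-zero plates.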

The nature of test [1]: Growth inhibition of human HCC2998 cells at 10^-5 M after 48 hrs by Sulforhodamine B assay relative to control. The settings on record: HCC 2998, 48 h, read-out: GI. In a few lines: as §1
The next test concerns KM12. As to the kind of experiment: Growth inhibition of human KM12 cells at 10^-5 M after 48 hrs by Sulforhodamine B assay relative to control. The settings on record: KM12, 48 h, read-out: GI. Put shortly: as §1
A further test concerns HCT-116. As to the kind of experiment: Growth inhibition of human HCT116 cells at 10^-5 M after 48 hrs by Sulforhodamine B assay relative to control. The settings on record: HCT-116, 48 h, read-out: GI. In a few lines: as §1
A further test has as its system M14. As to the kind of experiment: Growth inhibition of human M14 cells at 10^-5 M after 48 hrs by Sulforhodamine B assay relative to control. The conditions noted are these: M14, 48 h, read-out: GI. In a few lines:
as §1

Another test concerns RPMI-8226. The test is described as follows: Growth inhibition of human RPMI8226 cells at 10^-5 M after 48 hrs by Sulforhodamine B assay relative to control. The conditions noted are these: RPMI-8226, 48 h, read-out: GI. Put shortly:
as §2

For a further test, the system named is OVCAR-3. As to the kind of experiment: Growth inhibition of human OVCAR3 cells at 10^-5 M after 48 hrs by Sulforhodamine B assay relative to control. The settings on record: OVCAR-3, 48 h, read-out: GI. Put shortly:
as §2

Another test concerns OVCAR-8. As to the kind of experiment: Growth inhibition of human OVCAR8 cells at 10^-5 M after 48 hrs by Sulforhodamine B assay relative to control. The conditions noted are these: OVCAR-8, 48 h, read-out: GI. Put shortly:
as §2

The test system of a further test is SF-539. The test is described as follows: Growth inhibition of human SF539 cells at 10^-5 M after 48 hrs by Sulforhodamine B assay relative to control. The conditions noted are these: SF-539, 48 h, read-out: GI. In a few lines:
as §2

The nature of test [2]: Growth inhibition of human NCI-ADR-RES cells at 10^-5 M after 48 hrs by Sulforhodamine B assay relative to control. The settings on record: read-out: GI. In a few lines: as §2
In the next test the test system is A549. The test is described as follows: Growth inhibition of human A549/ATCC cells at 10^-5 M after 48 hrs by Sulforhodamine B assay relative to control. The settings on record: A549, 48 h, read-out: GI. Put shortly:
as §1

In the case of `COc1ccc(N2CCN(c3nc(-c4ccncc4)nc4sc5c(c34)CCCCCC5)CC2)cc1`, the inhibition of growth at 10 µM in the test on CAKI-1 was 28.8%; in the test on IGROV-1, 3.43%; in the test with PC-3, 44.5%; in the test with UO-31, 11.1%; in test [1], -11.5%; in the test on KM12, 22.4%. Further, the inhibition of growth at 10 µM in the test on HCT-116 is 23.3%; in the test on M14, -0.58%; in the test with RPMI-8226, 28.8%; in the test with OVCAR-3 it was 9.75%; in the test on OVCAR-8, 5.9%; in the test on SF-539, 7.87%. Further, the inhibition of growth at 10 µM in test [2] stood at 9.28%.
For `c1ccc(N2CCN(c3nc(-c4ccncc4)nc4sc5c(c34)CCCCCC5)CC2)cc1`, the inhibition of growth at 10 µM is 8.66% in the test with CAKI-1; 0.86% in the test on IGROV-1; -0.56% in the test on A549; 5.9% in the test with PC-3; 16.1% in the test with UO-31; -14% in test [1]. In addition, the inhibition of growth at 10 µM was 4.95% in the test with KM12; -3.45% in the test on HCT-116; -8.43% in the test with M14; 3.42% with RPMI-8226; 7.59% in the test on OVCAR-3; 8.55% in the test with OVCAR-8. Moreover, the results for the inhibition of growth at 10 µM (in the test on SF-539; in test [2]) were 1.14% and 5.34%, respectively.
On to `c1ccc(N2CCN(c3nc(-c4ccccn4)nc4sc5c(c34)CCCCCC5)CC2)cc1`, for which the inhibition of growth at 10 µM with CAKI-1 is 45.9%; with IGROV-1, 62.9%; with A549, 68.2%; in the test with PC-3, 54%; with UO-31, 55.8%; in [1] it was 13.7%. The inhibition of growth at 10 µM worked out at 55% in the test on KM12; 80.5% in the test with HCT-116; 27.1% in the test with M14; 57.5% with RPMI-8226; 27% with OVCAR-3; 44.5% with OVCAR-8. Also, the inhibition of growth at 10 µM with SF-539 amounted to 12.6%; in test [2], 57.5%.
As for `CN1CCN(c2nc(-c3ccccn3)nc3sc4c(c23)CCCCCC4)CC1`, the inhibition of growth at 10 µM is 20% with CAKI-1; 6.64% with IGROV-1; 22.6% with A549; 15.3% in the test with PC-3; 32.8% in the test with UO-31; 4.02% in test [1]. The inhibition of growth at 10 µM in the test on KM12 is 8.11%; in the test on HCT-116, 14.1%; in the test with M14, 6.12%; in the test with RPMI-8226, 12.4%; in the test with OVCAR-3 it was -5.6%; in the test on OVCAR-8, -1.5%. In addition, the inhibition of growth at 10 µM in the test with SF-539 was 37.4%; in test [2], 22.7%.
As for `c1cc(-c2nc(N3CCOCC3)c3c4c(sc3n2)CCCCCC4)ccn1`, the inhibition of growth at 10 µM was 15.8% with CAKI-1; 1.53% in the test on IGROV-1; 24.9% in the test with A549; 35.4% in the test with PC-3; 38.7% in the test with UO-31; -8.59% in [1]. In addition, the inhibition of growth at 10 µM was 19.6% in the test on KM12; 23.2% with HCT-116; -15.4% with M14; 32.2% in the test on RPMI-8226; 15.4% in the test on OVCAR-3; 15.3% in the test with OVCAR-8. The inhibition of growth at 10 µM with SF-539 was determined as 15.8%; in [2], 18.7%.
Consider `NNc1nc(-c2ccncc2)nc2sc3c(c12)CCCCCC3`, for which the inhibition of growth at 10 µM with CAKI-1 was 7.27%; in the test on IGROV-1, -16.5%; in the test on A549, -1.81%; with PC-3 it was 7.42%; in the test on UO-31, 20.4%; in test [1], -16%. Moreover, the inhibition of growth at 10 µM with KM12 was -0.57%; in the test with HCT-116, 4.13%; with M14, -11.9%; with RPMI-8226, 12.1%; with OVCAR-3, -0.84%; in the test on OVCAR-8 it was 2.51%. Besides, the inhibition of growth at 10 µM was -14.8% in the test on SF-539 and 2.44% in test [2].
As for `Clc1nc(-c2ccncc2)nc2sc3c(c12)CCCCCC3`, the inhibition of growth at 10 µM was -4.99% with CAKI-1; 7.04% in the test on IGROV-1; -3.56% with A549; 0.63% with PC-3; 13.9% with UO-31; -12.3% in test [1]. The inhibition of growth at 10 µM in the test with KM12 was 0.47%; with HCT-116, 2.69%; in the test on M14, -7.52%; with RPMI-8226, 0.89%; in the test on OVCAR-3, -5.97%; with OVCAR-8, -1.87%. Besides, the results for the inhibition of growth at 10 µM (in the test with SF-539; in [2]) were 6.69% and -6.46%, respectively.
`Clc1nc(-c2ccccn2)nc2sc3c(c12)CCCCCC3`: the inhibition of growth at 10 µM in the test with CAKI-1 was found to be 165%; in the test with IGROV-1, 10.2%; with A549, 0.18%; with PC-3 it was 7.81%; in the test with UO-31 it was 83.6%; in test [1] it was 36.6%. Moreover, the inhibition of growth at 10 µM is 8.45% in the test with KM12; 15.5% in the test with HCT-116; 13.2% in the test with M14; 4.46% in the test with RPMI-8226; -7.89% in the test on OVCAR-3; 12.9% with OVCAR-8. Further, the inhibition of growth at 10 µM in the test on SF-539 stood at 2.75%; in [2], 10.7%.
